ChEMBL document CHEMBL5038587, “Synthesis of Methoxy-, Methylenedioxy-, Hydroxy-, and Halo-Substituted Benzophenanthridinone Derivatives as DNA Topoisomerase IB (TOP1) and Tyrosyl-DNA Phosphodiesterase 1 (TDP1) Inhibitors and Their Biological Activity for Drug-Resistant Cancer” (J Med Chem, 2021)
Active and inactive are the calls of the source. No cut-off for these calls is given here.

The molecules below were run against Tyrosyl-DNA phosphodiesterase 1 (Homo sapiens, UniProt Q9NUW8) (assay: Inhibition of TDP1 (unknown origin) using 5'-FAM-AGGATCTAAAAGACTT-BHQ-3' as substrate at 100 uM measured after 30 mins by fluorescence assay relative to control).
Sequence of Tyrosyl-DNA phosphodiesterase 1 (Q9NUW8 whole entry): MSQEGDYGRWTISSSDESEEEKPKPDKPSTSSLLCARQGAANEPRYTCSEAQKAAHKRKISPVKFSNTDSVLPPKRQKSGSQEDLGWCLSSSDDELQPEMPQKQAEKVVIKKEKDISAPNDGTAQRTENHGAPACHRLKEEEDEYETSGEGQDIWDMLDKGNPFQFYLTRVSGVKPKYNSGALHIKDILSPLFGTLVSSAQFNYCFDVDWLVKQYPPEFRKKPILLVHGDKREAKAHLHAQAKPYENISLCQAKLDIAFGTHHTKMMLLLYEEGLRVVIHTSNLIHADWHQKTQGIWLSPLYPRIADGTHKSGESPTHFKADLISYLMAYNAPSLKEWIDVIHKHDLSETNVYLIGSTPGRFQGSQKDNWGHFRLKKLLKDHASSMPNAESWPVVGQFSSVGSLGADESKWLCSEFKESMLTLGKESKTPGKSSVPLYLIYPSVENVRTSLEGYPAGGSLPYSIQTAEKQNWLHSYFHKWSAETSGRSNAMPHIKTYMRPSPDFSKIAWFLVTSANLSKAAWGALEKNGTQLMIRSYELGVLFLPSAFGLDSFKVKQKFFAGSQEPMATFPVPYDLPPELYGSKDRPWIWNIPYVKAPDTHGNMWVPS
`CN(C)CCn1c(=O)c2ccc(Cl)cc2c2ccc3cc4c(cc3c21)OCO4` showed an inhibition of 0%. With `COc1cc2c(=O)n(CCN(C)C)c3c4cc5c(cc4ccc3c2cc1OC(C)C)OCO5` the inhibition was 0%. `COc1cc2ccc3c4cc(OC)c(OC)cc4c(=O)n(CCN(C)C)c3c2cc1O` gave an inhibition of 0%. For `CN(C)CCn1c(=O)c2cc([N+](=O)[O-])ccc2c2ccc3cc4c(cc3c21)OCO4`, the inhibition was 0%. `COc1ccc2c(=O)n(CCN(C)C)c3c4cc5c(cc4ccc3c2c1O)OCO5` showed an inhibition of 0%. Work on `COc1ccc2c(=O)n(CCN(C)C)c3c4cc5c(cc4ccc3c2c1OC)OCO5` yielded an inhibition of 0%. `COc1cc2ccccc2c2c1c1ccccc1c(=O)n2CCN(C)C` gave an inhibition of 0%. `CN(C)CCn1c(=O)c2ccccc2c2ccc3ccccc3c21` was tested, and the inhibition was 0%. `COc1ccc2c(c1OC)c(=O)n(CCN(C)C)c1c3cc4c(cc3ccc21)OCO4` was tested, and the inhibition was 0%. In the case of `CN(C)CCn1c(=O)c2cc(O)c(O)cc2c2ccc3cc4c(cc3c21)OCO4`, the inhibition is reported as 0%. `COc1cc2c(=O)n(CCN(C)C)c3c4cc(O)c(O)cc4ccc3c2cc1OC` gave an inhibition of 0%. With `CN(C)CCn1c(=O)c2ccc(F)cc2c2ccc3cc4c(cc3c21)OCO4` the inhibition was 0%. `CN(C)CCn1c(=O)c2cc(F)ccc2c2ccc3cc4c(cc3c21)OCO4` gave an inhibition of 0%. For `COc1cccc2c(=O)n(CCN(C)C)c3c4ccccc4ccc3c12`, the inhibition was 0%. For `COc1cccc2c1c(=O)n(CCN(C)C)c1c3cc4c(cc3ccc21)OCO4`, the inhibition was 0%. In the case of `CN(C)CCn1c(=O)c2ccccc2c2ccc3cc4c(cc3c21)OCO4`, the inhibition is reported as 0%. With `COc1cc2ccc3c4ccc5c(c4c(=O)n(CCN(C)C)c3c2cc1OC)OCO5` the inhibition was 0%. Work on `CN(C)CCn1c(=O)c2ccc(C(F)(F)F)cc2c2ccc3cc4c(cc3c21)OCO4` yielded an inhibition of 0%. Work on `CN(C)CCn1c(=O)c2cc(O)ccc2c2ccc3ccccc3c21` yielded an inhibition of 0%. In the case of `COc1ccc2c(=O)n(CCN(C)C)c3c4cc5c(cc4ccc3c2c1)OCO5`, the inhibition is reported as 0%. `COc1cc2ccc3c4ccc(OC)c(OC)c4c(=O)n(CCN(C)C)c3c2cc1OC` showed an inhibition of 0%. `COc1ccc2c(c1)c(=O)n(CCN(C)C)c1c3cc4c(cc3ccc21)OCO4` gave an inhibition of 0%. `COc1cc2c(cc1OC(C)C)c(=O)n(CCN(C)C)c1c3cc4c(cc3ccc21)OCO4` was tested, and the inhibition was 0%. `COc1ccc2c(=O)n(CCN(C)C)c3c4ccccc4ccc3c2c1OC` was tested, and the inhibition was 0%. Molecule `COc1ccc2ccc3c4ccccc4c(=O)n(CCN(C)C)c3c2c1` has an inhibition of 0%. Work on `COc1cc2ccc3c4c(OC)c(OC)ccc4c(=O)n(CCN(C)C)c3c2cc1OC` yielded an inhibition of 0%.

What follows are molecules tested on HCT-116 (assay: Cytotoxicity against human HCT-116 cells assessed as cell growth inhibition after 72 hrs by MTT assay).
Type: functional
Method in brief: (§1)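 Cells kept in RPMI 1640 or DMEM with 10% FBS at 37 °C, 5% CO2. Compounds predissolved in DMSO, tested in a five-dose series from 0.01 to 100 µM for 72 h, then read by MTT. Percent viability inhibition is taken against control, and GI50 is fitted by nonlinear regression.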
In the case of `COc1cc2c(=O)n(CCN(C)C)c3c4cc5c(cc4ccc3c2cc1OC(C)C)OCO5`, the GI50 is reported as 0.9 µM. For `COc1cc2ccc3c4ccc(OC)c(OC)c4c(=O)n(CCN(C)C)c3c2cc1OC`, the GI50 was over 100 µM. With `COc1cc2ccc3c4c(OC)c(OC)ccc4c(=O)n(CCN(C)C)c3c2cc1OC` the GI50 was over 100 µM.

Each molecule was assayed on DU-145 (assay: Cytotoxicity against human DU145 cells assessed as cell growth inhibition after 72 hrs by MTT assay).
Type: functional
Method in brief: (§2)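 Compounds predissolved in DMSO, tested in a five-dose series from 0.01 to 100 µM for 72 h, then read by MTT. Percent viability inhibition is taken against control, and GI50 is fitted by nonlinear regression.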
`CN(C)CCn1c(=O)c2cc(O)c(O)cc2c2ccc3cc4c(cc3c21)OCO4` showed a GI50 of over 100 µM. For `CN(C)CCn1c(=O)c2ccc(C(F)(F)F)cc2c2ccc3cc4c(cc3c21)OCO4`, the GI50 was 1 µM. Molecule `COc1cc2ccc3c4c(OC)c(OC)ccc4c(=O)n(CCN(C)C)c3c2cc1OC` has a GI50 of over 100 µM.

Each molecule was assayed on MCF7 (assay: Cytotoxicity against human MCF-7 cells assessed as cell growth inhibition after 72 hrs by MTT assay).
Type: functional
Method in brief: as §2
`COc1ccc2c(=O)n(CCN(C)C)c3c4cc5c(cc4ccc3c2c1O)OCO5` was tested, and the GI50 was over 100 µM. For `COc1ccc2c(=O)n(CCN(C)C)c3c4cc5c(cc4ccc3c2c1)OCO5`, the GI50 was 0.2 µM. `COc1cc2ccc3c4c(OC)c(OC)ccc4c(=O)n(CCN(C)C)c3c2cc1OC` showed a GI50 of over 100 µM.

These molecules were tested on A549 (assay: Cytotoxicity against human A549 cells assessed as cell growth inhibition after 72 hrs by MTT assay).
Type: functional
Method in brief: as §1
Molecule `CN(C)CCn1c(=O)c2cc(F)ccc2c2ccc3cc4c(cc3c21)OCO4` has a GI50 of 7.87 µM.

What follows are molecules tested against T1, DNA topoisomerase 1 (Homo sapiens) (UniProt P11387) (assay: Inhibition of recombinant TOP1 (unknown origin) at 1 uM using 3'-[32P]-labeled 117 bp DNA oligonucleotides as substrate incubated for 20 mins by PAGE analysis relative to CPT).
T1 sequence (whole entry): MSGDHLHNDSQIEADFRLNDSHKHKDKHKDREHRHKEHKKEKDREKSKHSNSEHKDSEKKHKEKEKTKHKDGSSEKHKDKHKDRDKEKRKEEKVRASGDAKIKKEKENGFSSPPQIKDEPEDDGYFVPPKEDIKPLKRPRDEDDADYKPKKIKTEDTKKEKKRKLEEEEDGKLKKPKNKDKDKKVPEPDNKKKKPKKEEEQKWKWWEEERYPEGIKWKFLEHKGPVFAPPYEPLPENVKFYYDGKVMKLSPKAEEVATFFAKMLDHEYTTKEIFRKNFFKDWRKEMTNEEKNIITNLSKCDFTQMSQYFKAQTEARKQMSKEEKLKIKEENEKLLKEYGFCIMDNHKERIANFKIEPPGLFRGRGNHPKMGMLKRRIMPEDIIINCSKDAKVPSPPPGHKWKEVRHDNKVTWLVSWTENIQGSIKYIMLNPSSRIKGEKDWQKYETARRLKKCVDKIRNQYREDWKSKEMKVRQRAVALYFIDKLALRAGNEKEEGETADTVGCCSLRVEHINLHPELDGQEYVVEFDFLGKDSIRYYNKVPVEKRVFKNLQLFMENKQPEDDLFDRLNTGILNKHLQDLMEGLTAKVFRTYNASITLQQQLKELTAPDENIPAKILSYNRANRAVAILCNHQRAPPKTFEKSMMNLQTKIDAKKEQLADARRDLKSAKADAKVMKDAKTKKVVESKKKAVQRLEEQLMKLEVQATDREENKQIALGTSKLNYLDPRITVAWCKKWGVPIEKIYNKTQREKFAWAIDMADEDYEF
Method in brief: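 3'-[32P]-labeled 117 bp oligonucleotide (~2 nM) with recombinant TOP1 and compound, 25 °C, 20 min. Buffer: 10 mM Tris-HCl pH 7.5, 50 mM KCl, 5 mM MgCl2, 0.1 mM EDTA, BSA. Stopped with 0.5% SDS and run on 20% denaturing PAGE with phosphorimaging.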
In the case of `CN(C)CCn1c(=O)c2ccc(Cl)cc2c2ccc3cc4c(cc3c21)OCO4`, the inhibition is reported as 75%. Work on `COc1cc2c(=O)n(CCN(C)C)c3c4cc5c(cc4ccc3c2cc1OC(C)C)OCO5` yielded an inhibition of 20%. In the case of `COc1cc2ccc3c4cc(OC)c(OC)cc4c(=O)n(CCN(C)C)c3c2cc1O`, the inhibition is reported as under 20%. For `CN(C)CCn1c(=O)c2cc([N+](=O)[O-])ccc2c2ccc3cc4c(cc3c21)OCO4`, the inhibition was 75%. For `COc1ccc2c(=O)n(CCN(C)C)c3c4cc5c(cc4ccc3c2c1O)OCO5`, the inhibition was “inactive”. In the case of `COc1ccc2c(=O)n(CCN(C)C)c3c4cc5c(cc4ccc3c2c1OC)OCO5`, the inhibition is reported as “inactive”. For `COc1cc2ccccc2c2c1c1ccccc1c(=O)n2CCN(C)C`, the inhibition was “inactive”. `CN(C)CCn1c(=O)c2ccccc2c2ccc3ccccc3c21` was tested, and the inhibition was 20%. For `COc1ccc2c(c1OC)c(=O)n(CCN(C)C)c1c3cc4c(cc3ccc21)OCO4`, the inhibition was “inactive”. Molecule `CN(C)CCn1c(=O)c2cc(O)c(O)cc2c2ccc3cc4c(cc3c21)OCO4` has an inhibition of 20%. `COc1cc2c(=O)n(CCN(C)C)c3c4cc(O)c(O)cc4ccc3c2cc1OC` showed an inhibition of 50%. `CN(C)CCn1c(=O)c2ccc(F)cc2c2ccc3cc4c(cc3c21)OCO4` was tested, and the inhibition was 50%. With `CN(C)CCn1c(=O)c2cc(F)ccc2c2ccc3cc4c(cc3c21)OCO4` the inhibition was 75%. For `COc1cccc2c(=O)n(CCN(C)C)c3c4ccccc4ccc3c12`, the inhibition was “inactive”. Molecule `COc1cccc2c1c(=O)n(CCN(C)C)c1c3cc4c(cc3ccc21)OCO4` has an inhibition of 20%. Molecule `CN(C)CCn1c(=O)c2ccccc2c2ccc3cc4c(cc3c21)OCO4` has an inhibition of 20%. `COc1cc2ccc3c4ccc5c(c4c(=O)n(CCN(C)C)c3c2cc1OC)OCO5` showed an inhibition of 20%. For `CN(C)CCn1c(=O)c2ccc(C(F)(F)F)cc2c2ccc3cc4c(cc3c21)OCO4`, the inhibition was 50%. `CN(C)CCn1c(=O)c2cc(O)ccc2c2ccc3ccccc3c21` gave an inhibition of 20%. With `COc1ccc2c(=O)n(CCN(C)C)c3c4cc5c(cc4ccc3c2c1)OCO5` the inhibition was 75%. `COc1cc2ccc3c4ccc(OC)c(OC)c4c(=O)n(CCN(C)C)c3c2cc1OC` was tested, and the inhibition was “inactive”. `COc1ccc2c(c1)c(=O)n(CCN(C)C)c1c3cc4c(cc3ccc21)OCO4` was tested, and the inhibition was “Active”. In the case of `COc1cc2c(cc1OC(C)C)c(=O)n(CCN(C)C)c1c3cc4c(cc3ccc21)OCO4`, the inhibition is reported as “inactive”. For `COc1ccc2c(=O)n(CCN(C)C)c3c4ccccc4ccc3c2c1OC`, the inhibition was “inactive”. `COc1ccc2ccc3c4ccccc4c(=O)n(CCN(C)C)c3c2c1` was tested, and the inhibition was 20%. With `COc1cc2ccc3c4c(OC)c(OC)ccc4c(=O)n(CCN(C)C)c3c2cc1OC` the inhibition was “inactive”.
